Assays:
Canis familiaris [1] = experiment: Tested for gastric antisecretory activity in histamine-stimulated gastric fistula dogs by intragastric administration; format: functional; settings: Canis lupus familiaris, Stomach, po
Outline: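 Conscious adult female beagles (6–12 kg) with simple gastric fistulas, fasted 18 h. After a 30-min basal period, drug given intragastrically via dosing plug with cannula closed 30 min, then histamine infused at 15 µg kg-1 h-1. Juice collected every 30 min for 4 h and titrated with 0.1 N NaOH to pH 7.0. ED50 is 50% inhibition of 4-h total acid output, from three-dose curves.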

Canis familiaris [2] = experiment: Tested for relative antisecretory potency in histamine-stimulated gastric fistula dogs by intragastric administration; format: functional; settings: Canis lupus familiaris, Stomach, po
Outline: (§1)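 Gastric fistula beagles given drug intragastrically, then histamine infused at 15 µg kg-1 h-1. Total acid output collected over 4 h by NaOH titration to pH 7.0, and percent inhibition curves built. Relative antisecretory potency and its limits were computed by bioassay statistical analysis of these dose-response data.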

Canis familiaris [3] = organism: Canis familiaris; experiment: Activity ratio ED50 of diarrhea to ED50 of antisecretory in histamine -stimulated gastric fistula dogs; format: functional, Canis lupus familiaris, Stomach
Outline: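 Ratio of the 8-h rat diarrhea ED50 to the dog antisecretory ED50. Diarrhea: fasted (24 h) male Charles River rats (210–230 g; n = 6–12) given logarithmically graded oral doses and scored all-or-none hourly to 8 h, with ED50 from a maximum-likelihood logistic model. Antisecretory ED50: intragastric dosing in histamine-infused gastric fistula dogs, from 4-h acid output.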

Canis familiaris [4] = experiment: Tested for gastric antisecretory activity in histamine-stimulated Heidenhain pouch dogs by intravenous administration; format: functional; settings: Canis lupus familiaris, Stomach
Canis familiaris [5] = experiment: Tested for relative antisecretory potency in histamine-stimulated gastric fistula dogs by intragastric administration; value ranges from (0.53-1.76); format: functional; settings: Canis lupus familiaris, Stomach, po; outline: as §1
Canis familiaris [6] = experiment: Tested for relative antisecretory potency in histamine-stimulated gastric fistula dogs by intragastric administration; value ranges from (0.13-0.48); format: functional; settings: Canis lupus familiaris, Stomach, po; outline: as §1

Structure (SMILES): CCCCC(C)(O)C/C=C/[C@H]1[C@H](O)CC(=O)[C@@H]1C/C=C\C=C\CC(=O)OC (stereo not given in full)
- ED50 (Canis familiaris [1]): 0.08 µg/kg
- relative potency (Canis familiaris [2]): 1
- Ratio (Canis familiaris [3]): 1638

Structure (SMILES): CCCCC(C)(O)C/C=C/[C@H]1[C@H](O)CC(=O)[C@@H]1CC#C/C=C/CC(=O)OC (stereo not given in full)
- ED50 (Canis familiaris [4]): > 1 µg/kg

Structure (SMILES): CCCCC(C)(O)C/C=C/[C@H]1[C@H](O)CC(=O)[C@@H]1C/C=C\C=C/CC(=O)OC.CCCCC(C)(O)C/C=C/[C@H]1[C@H](O)CC(=O)[C@@H]1C/C=C\C=C\CC(=O)OC (mixture of isomers)
- ED50 (Canis familiaris [1]): 0.08 µg/kg
- Ratio (Canis familiaris [3]): 8025
- relative potency (Canis familiaris [5]): 0.95

Structure (SMILES): CCCCC(C)(O)C/C=C/[C@H]1[C@H](O)CC(=O)[C@@H]1CCCCCCC(=O)OC (stereo not given in full) [MISOPROSTOL]
- ED50 (Canis familiaris [1]): 0.28 µg/kg
- relative potency (Canis familiaris [6]): 0.26
- Ratio (Canis familiaris [3]): 1364
